Series [1] can be described thus: Drug level in Sprague-Dawley rat liver at 5 mg/kg, po after 4 hrs. In kind it is ADME, organism-based. On the set-up: dose 5 mg/kg, route oral. The settings on record: read-out: Drug uptake. An outline of the steps:
(§1)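 Oral dosing in male Sprague-Dawley rats, PEG400 vehicle; plasma exposure as AUC 0–4 h; liver tissue concentration taken at the 4 h time point. Doses of 3–4 mg/kg were normalized to 5 mg/kg by linear adjustment.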

Series [2] is described as follows: Drug level in Sprague-Dawley rat liver at 4 mg/kg, po after 4 hrs. In kind it is ADME, organism-based. The settings on record: read-out: Drug uptake. On the set-up: dose 4 mg/kg, route oral. An outline of the steps:
as §1

The subject of series [3] is Hepatitis C virus. Description: Antiviral activity against HCV 1b infected in human HuH7 cells by replicon assay in presence of 10% fetal bovine serum. In kind it is functional, organism-based, Hepacivirus hominis. The settings on record: genotype 1b, Huh-7. An outline of the steps:
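Subgenomic genotype 1b HCV RNA replicon in HUH-7 cells, modified Bartenschlager procedure, run with 10% fetal bovine serum. Read-out is cellular HCV RNA, confirmed in a separate assay using an anti-NS3 monoclonal antibody; EC50 derived.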
(Replicon systems follow genome replication, usually without infectious particles.)

Series [4] in a line: AUC (0 to 4 hrs) in Sprague-Dawley rat at 5 mg/kg, po. In kind it is ADME, organism-based. On the set-up: time < 4 hr, dose 5 mg/kg, route oral. Conditions: plasma. In short, it runs like this: as §1
Series [5] is described as follows: AUC (0 to 4 hrs) in Sprague-Dawley rat at 4 mg/kg, po. Conditions: plasma. More on the design: time < 4 hr, dose 4 mg/kg, route oral. In kind it is ADME, organism-based. In short, it runs like this:
as §1

Series [6] relates to Hepatitis C virus. Put plainly: Inhibition of HCV 1b NS3 protease by time-resolved fluorescence assay. On the set-up: species or system Hepatitis C virus subtype 1b. In short, it runs like this: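 Recombinant genotype 1b NS3 protease measured by time-resolved fluorescence assay; Ki determined.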
The species entered for series [7] is Homo sapiens. Description: Fraction unbound in human plasma.
For series [8], the system named is Hepatitis C virus. Description: Antiviral activity against HCV 1b infected in human HuH7 cells by replicon assay in presence of 50% normal human plasma. In kind it is functional, organism-based, Hepacivirus hominis. The settings on record: genotype 1b, Huh-7, Plasma. In short, it runs like this: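 Genotype 1b subgenomic replicon in HUH-7 cells run under high-serum conditions (50% normal human serum). Read-out is cellular HCV RNA; EC50 reported.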

SMILES strings stand for the structures.

Broadly, the EC50 is the concentration giving half of the maximal effect. For orientation: AUC(0-t) means the area under the concentration-time curve up to a stated or last time point. Lower therefore signals low exposure. As usually defined, the Ki is a measure of affinity in units of concentration, obtained from inhibition or displacement. `C=C[C@@H]1C[C@]1(NC(=O)[C@@H]1C[C@@H]2CN1C(=O)[C@H](C1CCCCC1)N(C)[C@H](C)CCCCCCc1cccc3c1CN(C3)C(=O)O2)C(=O)NS(=O)(=O)C1CC1`: the concentration at 4 h in series [1] and in series [2] was 0.56 µM in each case. Also, the EC50 in series [3] was determined as 3 nM. In addition, the area under the curve AUC(0-t) at 4 h in series [4] and in series [5] was under 100 nM·h in each case. Also, affinity in series [6] was put at a Ki of 0.35 nM.
In the case of `C=C[C@@H]1C[C@]1(NC(=O)[C@@H]1C[C@@H]2CN1C(=O)[C@H](C1CCCC1)N[C@H](C)CCCC/C=C/c1cccc3c1CN(C3)C(=O)O2)C(=O)NS(=O)(=O)C1CC1`, the concentration at 4 h in series [1] amounted to 0.26 µM. Moreover, in series [3], the EC50 was 0.5 nM. Also, in series [4], the AUC(0-t) at 4 h was under 100 nM·h. Moreover, in series [6], the inhibition constant (Ki) was determined as 0.29 nM.
On to `C=C[C@@H]1C[C@]1(NC(=O)[C@@H]1C[C@@H]2CN1C(=O)[C@H](C1CCCC1)N[C@H](C)CCCCCCc1cccc3c1CN(C3)C(=O)O2)C(=O)NS(=O)(=O)C1CC1`, for which the concentration at 4 h in series [2] is under 0.1 µM. In addition, the EC50 in series [3] is 0.7 nM. For the same molecule, the area under the curve AUC(0-t) at 4 h in series [5] was under 100 nM·h. Also, in series [6], the affinity, expressed as Ki, was 0.1 nM.
On to `C=C[C@@H]1C[C@]1(NC(=O)[C@@H]1C[C@@H]2CN1C(=O)[C@H](C(C)C)N[C@@H](C(F)(F)F)CCCCCCc1cccc3c1CN(C3)C(=O)O2)C(=O)NS(=O)(=O)C1CC1`, for which the half-maximal effective concentration (EC50) in series [3] turned out to be 470 nM. Moreover, in series [6], the affinity, expressed as Ki, was 5.7 nM.
For `C=C[C@@H]1C[C@]1(NC(=O)[C@@H]1C[C@@H]2CN1C(=O)[C@H](C1CCCCC1)N[C@H](C)CCCCCCc1cccc3c1CN(C3)C(=O)O2)C(=O)NS(=O)(=O)C1CC1`, the concentration for a half-maximal effect (EC50) in series [3] was 2 nM. The molecule also registered an AUC(0-t) at 4 h in series [4] of under 100 nM·h. For the same molecule, in series [6], affinity was put at a Ki of 0.06 nM.
Consider `C=C[C@@H]1C[C@]1(NC(=O)[C@@H]1C[C@@H]2CN1C(=O)[C@H](C(C)C)NC(=O)OCCC/C=C/c1cccc3c1CN(C3)C(=O)O2)C(=O)NS(=O)(=O)C1CC1`, for which, in series [3], the EC50 came to 12 nM. The molecule further yielded a Ki in series [6] of 0.04 nM.
One may read the fraction unbound as the share of the substance not bound to proteins or other matrix. In series [7], `C=C[C@@H]1C[C@]1(NC(=O)[C@@H]1C[C@@H]2CN1C(=O)C(C(C)C)NC(C(F)(F)F)CCCCCCc1cccc3c1CN(C3)C(=O)O2)C(=O)NS(=O)(=O)C1CC1` (single isomer, unassigned) returned a fraction unbound of 0.019. Besides, the concentration for a half-maximal effect (EC50) stood at 18 nM in series [3] and 320 nM in series [8]. Moreover, the affinity in series [6], expressed as Ki, was 1.1 nM.
Consider `C=C[C@@H]1C[C@]1(NC(=O)[C@@H]1C[C@@H]2CN1C(=O)C(C(C)C)NCC(F)(F)CCCCCc1cccc3c1CN(C3)C(=O)O2)C(=O)NS(=O)(=O)C1CC1` (single isomer, unassigned), for which the 50% effective concentration (EC50) in series [3] was 14 nM; in series [8] it was 100 nM. The same molecule registered a Ki in series [6] of 0.35 nM.

Values taken from ChEMBL document CHEMBL1158491, “Inhibitors of the hepatitis C virus NS3 protease with basic amine functionality at the P3-amino acid N-terminus: discovery and optimization of a new series of P2-P4 macrocycles” (J Med Chem, 2009).
